Measurements as given in ChEMBL document CHEMBL3045311, “Naturally occurring antifungal agents against Zygosaccharomyces bailii and their synergism” (2005).
Values after ≈ are worked out from the molar mass of the structure shown. Active and inactive are the calls of the source. The rule behind the calls is not given here.

Experiments:
[1] = system: Saccharomyces cerevisiae; test: Antifungal activity against Saccharomyces cerevisiae ATCC 7754 assessed as reduction in plasma membrane fluidity at 100 ug/mL
[2] = system: Zygosaccharomyces bailii; test: Inhibition of cell growth in Zygosaccharomyces bailii at 50 ug/mL; type: functional, organism-based
Method in brief: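 Exponentially growing Z. bailii ATCC 60483 in YPD broth at 30 °C with drug at 0, 50 or 100 µg/mL. Viable counts taken over time by serial dilution in sterile saline and plating on YPD agar, 48 h at 30 °C, then CFU counted.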

[3] = system: Zygosaccharomyces bailii; test: Antifungal activity against Zygosaccharomyces bailii assessed as growth inhibition measured after 48 hr by macrodilution assay; type: functional
[4] = system: Zygosaccharomyces bailii; test: Antifungal activity against Zygosaccharomyces bailii assessed as growth inhibition measured at pH 9 after 48 hr by macrodilution assay; type: functional
Method in brief: (§1)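 Broth macrodilution in YPD adjusted to the stated pH, Z. bailii ATCC 60483. Serial 2-fold dilutions in DMF (1% final) added to broth; inoculum 10^5 CFU/mL from a 5 h 30 °C preculture. Static incubation, 30 °C, 48 h. MIC is the lowest concentration with no visible growth; MFC is the lowest with no regrowth after 48 h subculture in drug-free YPD.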

[5] = system: Zygosaccharomyces bailii; test: Antifungal activity against Zygosaccharomyces bailii assessed as growth inhibition measured at pH 7 after 48 hr by macrodilution assay; type: functional
Method in brief: as §1

[6] = system: Zygosaccharomyces bailii; test: Antifungal activity against Zygosaccharomyces bailii assessed as growth inhibition measured at pH 5 after 48 hr by macrodilution assay; type: functional
Method in brief: as §1

[7] = system: Zygosaccharomyces bailii; test: Antifungal activity against Zygosaccharomyces bailii assessed as growth inhibition measured at pH 3 after 48 hr by macrodilution assay; type: functional
Method in brief: as §1

[8] = system: Zygosaccharomyces bailii; test: Antifungal activity against Zygosaccharomyces bailii assessed as growth inhibition at MFC measured after 24 hr by macrodilution assay in presence of cycloheximide protein synthesis inhibitor; type: functional, organism-based
Method in brief: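 Z. bailii ATCC 60483 exponential cells grown in YPD broth at 30 °C with 50 µg/mL cycloheximide. After 24 h, agent added at its MFC. Viable counts by serial dilution in sterile saline, plating on YPD agar, 48 h at 30 °C, then colony counting.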

[9] = system: Saccharomyces cerevisiae; test: Antifungal activity against Saccharomyces cerevisiae ATCC 7754 assessed as reduction in plasma membrane fluidity at 25 ug/mL
[10] = system: Zygosaccharomyces bailii; test: Antifungal activity against Zygosaccharomyces bailii assessed as reduction in cell viability at 100 ug/mL treated at 24, 48 and 72 hr measured after 1 hr of each addition

**Q.** Which Activity [1] does the source give for `CCCCCCCCO` here?
**A.** inactive

**Q.** Which Activity [1] does the source give for `CCCCCCCCOC(=O)c1cc(O)c(O)c(O)c1` here?
**A.** Active

**Q.** Which inhibition [2] does the source give for `C[C@@H]1C[C@@H]([C@H](O)CC2CC(=O)NC(=O)C2)C(=O)[C@@H](C)C1` here?
**A.** Active

**Q.** What does the source list for `CCC/C=C/C(=O)O` [(2E)-HEXENOIC ACID]?
**A.** MFC [3]: 1600 mg/L (≈ 14 mM); MFC ([3]; read-out: MFC): 800 mg/L (≈ 7.01 mM)

**Q.** Which results are given for `CCC/C=C\C(=O)O` [(2Z)-HEXENOIC ACID]?
**A.** MFC [3]: 1600 mg/L (≈ 14 mM); MFC ([3]; read-out: MFC): 800 mg/L (≈ 7.01 mM)

**Q.** What does the source list for `C/C=C/c1ccc(OC)cc1` [ANETHOLE]?
**A.** MFC [4]: 1600 mg/L (≈ 10.8 mM); MIC [4]: 1600 mg/L (≈ 10.8 mM); MFC [5]: 1600 mg/L (≈ 10.8 mM); MIC [5]: 800 mg/L (≈ 5.4 mM); MFC [6]: 1600 mg/L (≈ 10.8 mM); MIC [6]: 400 mg/L (≈ 2.7 mM); MFC [7]: 1600 mg/L (≈ 10.8 mM); MIC [7]: 100 mg/L (≈ 0.675 mM); MFC [3]: 400 mg/L (≈ 2.7 mM); MFC ([3]; read-out: MFC): 200 mg/L (≈ 1.35 mM)

**Q.** What does the source list for `CCCCCC(=O)O` [HEXANOATE]?
**A.** MFC [3]: 3200 mg/L (≈ 27.5 mM); MFC ([3]; read-out: MFC): 800 mg/L (≈ 6.89 mM)

**Q.** How did the MFC [3] turn out when `C/C=C/C=C/C(=O)OC` [METHYL SORBATE] was run?
**A.** > 3200 mg/L

**Q.** What about the MFC ([3]; read-out: MFC) of the same molecule?
**A.** > 3200 mg/L

**Q.** With `Clc1ccc(COC(Cn2ccnc2)c2ccc(Cl)cc2Cl)c(Cl)c1` (stereo not given) [MICONAZOLE] as the molecule, how does the MFC [3] read?
**A.** 12.5 mg/L (≈ 0.03 mM)

**Q.** And the MFC ([3]; read-out: MFC)?
**A.** 12.5 mg/L (≈ 0.03 mM)

**Q.** With `CC1(C)CCC[C@]2(C)[C@@H](C=O)C(C=O)=CC[C@@H]12` [POLYGODIAL] as the molecule, how does the “growth inhibition (GI)” value [8] read?
**A.** Active

**Q.** And the MFC [3]?
**A.** 50 mg/L (≈ 0.213 mM)

**Q.** What about the MFC ([3]; read-out: MFC) of the same molecule?
**A.** 50 mg/L (≈ 0.213 mM)

**Q.** And the Activity [9]?
**A.** Active

**Q.** What about the inhibition [10] of the same molecule?
**A.** Active

**Q.** Which MFC [3] does the source give for `C/C=C/C=C/C(=O)O` [SORBIC ACID] here?
**A.** 1600 mg/L (≈ 14.3 mM)

**Q.** And the MFC ([3]; read-out: MFC)?
**A.** 800 mg/L (≈ 7.13 mM)
